The values below come from ChEMBL document CHEMBL2396597, “Synthesis and evaluation of novel orally active p53-MDM2 interaction inhibitors” (Bioorg Med Chem, 2013).

Series [1] is described as follows: AUC in NOD/SCID mouse at 100 mg/kg, po. In kind it is ADME, organism-based. Set-up: dose 100 mg/kg, route oral. The note with it: plasma.
The nature of series [2]: Drug uptake in tumor of NOD/SCID mouse xenografted with human MV4-11 cells at 100 mg/kg, po measured at 4 hrs by LC-MS/MS analysis. In kind it is ADME, organism-based, Neoplasm. Set-up: dose 100 mg/kg, route oral. The note with it: read-out: Drug uptake. The procedure, abridged:
(§1)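 Tumor-bearing mice were given 100 mg/kg orally, suspended in Japanese Pharmacopoeia First Fluid (pH 1.2). Tumors were collected at 1, 2, 4, 6 and 24 h after dosing and homogenized. Tumor drug concentration was quantified by LC/MS/MS on an ODS column.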
(In general: Xenograft models place foreign cells or tissue in a host animal.)

Series [3] in a line: Drug uptake in tumor of NOD/SCID mouse xenografted with human MV4-11 cells at 100 mg/kg, po measured at 1 hr by LC-MS/MS analysis. In kind it is ADME, organism-based, Neoplasm. Set-up: dose 100 mg/kg, route oral. The following applies: read-out: Drug uptake. The procedure, abridged: as §1
Series [4] is described as follows: Drug uptake in tumor of NOD/SCID mouse xenografted with human MV4-11 cells at 100 mg/kg, po measured at 6 hrs by LC-MS/MS analysis. The following applies: read-out: Drug uptake. It counts as ADME, organism-based, Neoplasm. Set-up: dose 100 mg/kg, route oral. In outline: as §1
Series [5] can be described thus: Plasma concentration in NOD/SCID mouse at 100 mg/kg, po measured at 2 hrs. In kind it is ADME, organism-based. Set-up: dose 100 mg/kg, route oral.
The nature of series [6]: Drug uptake in tumor of NOD/SCID mouse xenografted with human MV4-11 cells at 100 mg/kg, po measured at 2 hrs by LC-MS/MS analysis. In kind it is ADME, organism-based, Neoplasm. Set-up: dose 100 mg/kg, route oral. The following applies: read-out: Drug uptake. In outline: as §1
Series [7] can be described thus: Plasma concentration in NOD/SCID mouse at 100 mg/kg, po measured at 6 hrs. It counts as ADME, organism-based. Set-up: dose 100 mg/kg, route oral.
Series [8] can be described thus: Plasma concentration in NOD/SCID mouse at 100 mg/kg, po measured at 24 hrs. It counts as ADME, organism-based. Set-up: dose 100 mg/kg, route oral.
A short description of series [9]: Plasma concentration in NOD/SCID mouse at 100 mg/kg, po measured at 4 hrs. It counts as ADME, organism-based. Set-up: dose 100 mg/kg, route oral.
Series [10] can be described thus: Metabolic stability in mouse liver microsomes assessed as compound remaining at 1 uM after 30 mins by LC-MS/MS analysis. It counts as ADME, Microsome. The following applies: read-out: Stability. In outline: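 Compound at 1 μM final was incubated with mouse hepatic microsomes (0.5 mg/mL protein) in sodium phosphate buffer pH 7.4 at 37°C. Reaction was started with an NADPH-generating system and stopped with MeOH after 30 min. Samples were centrifuged, and loss of parent was measured by LC-MS/MS as % remaining.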

A short description of series [11]: Plasma concentration in NOD/SCID mouse at 100 mg/kg, po measured at 1 hr. In kind it is ADME, organism-based. Set-up: dose 100 mg/kg, route oral.
The nature of series [12]: Drug uptake in tumor of NOD/SCID mouse xenografted with human MV4-11 cells at 100 mg/kg, po measured at 24 hrs by LC-MS/MS analysis. The note with it: read-out: Drug uptake. In kind it is ADME, organism-based, Neoplasm. Set-up: dose 100 mg/kg, route oral. In outline: as §1

For `CC[C@@H]1CC[C@@H](C(=O)N2CCN(C(C)=O)[C@H](C)C2)N1C(=O)C1=C(C(C)C)N2C(=N[C@@](C)(c3ccc(Cl)cc3)[C@H]2c2ccc(Cl)cc2)S1`, the AUC in series [1] came out at 737 µg·h/mL. The concentration at 4 h was 31.2 µg/mL in [2] and 46.4 µg/mL in series [9]. Further, the concentration at 1 h in series [3] is 31.5 µg/mL; in series [11] it was 59.6 µg/mL. In addition, the concentration at 6 h in series [4] came out at 25.2 µg/mL; in series [7] it was 48.2 µg/mL. For the same compound, the results for the concentration at 2 h in series [5] and in series [6] were 68.4 µg/mL and 32.7 µg/mL, respectively. For the same compound, the concentration at 24 h in series [8] was 0.1 µg/mL. In series [10], the remaining at 0.5 h, 1 µM amounted to 59%.
On to `CC[C@@H]1CC[C@@H](C(=O)N2CCN(C)[C@H](C)C2)N1C(=O)C1=C(C(C)C)N2C(=N[C@@](C)(c3ccc(Cl)cc3)[C@H]2c2ccc(Cl)cc2)S1`, for which the remaining at 0.5 h, 1 µM in [10] is 76%.
The same measure, in the same setting: the same measure for `CC(C)C1=C(C(=O)N2CCC[C@H]2C(=O)N(C)C)SC2=N[C@@](C)(c3ccc(Cl)cc3)[C@@H](c3ccc(Cl)cc3)N21`: 9%.
Same read-out and setting: the same measure for `CC(=O)N1CCN(C(=O)[C@@H]2CC[C@@H](C)N2C(=O)C2=C(C(C)C)N3C(=N[C@@](C)(c4ccc(Cl)cc4)[C@H]3c3ccc(Cl)cc3)S2)C[C@@H]1C`: 65%; for `CC(C)C1=C(C(=O)N2[C@H](C)CC[C@H]2C(=O)N2CCN(C)[C@@H](C)C2)SC2=N[C@@](C)(c3ccc(Cl)cc3)[C@@H](c3ccc(Cl)cc3)N21`: 63%.
Same read-out and setting: the same measure for `CC[C@@H]1CC[C@@H](C(=O)N2CCN(C)CC2)N1C(=O)C1=C(C(C)C)N2C(=N[C@@](C)(c3ccc(Cl)cc3)[C@H]2c2ccc(Cl)cc2)S1`: 50%.
On to `CC[C@@H]1CC[C@@H](C(=O)N2CCN(C(C)=O)CC2)N1C(=O)C1=C(C(C)C)N2C(=N[C@@](C)(c3ccc(Cl)cc3)[C@H]2c2ccc(Cl)cc2)S1`, for which, in series [10], the remaining at 0.5 h, 1 µM stood at 38%.
Same read-out and setting: next, `CC(=O)N1CCN(C(=O)[C@@H]2CC[C@@H](C)N2C(=O)C2=C(C(C)C)N3C(=N[C@@](C)(c4ccc(Cl)cc4)[C@H]3c3ccc(Cl)cc3)S2)C[C@H]1C`: 55%.
In series [1], `CC(C)C1=C(C(=O)N2[C@H](C)CC[C@H]2C(=O)N2CCN(C)[C@H](C)C2)SC2=N[C@@](C)(c3ccc(Cl)cc3)[C@@H](c3ccc(Cl)cc3)N21` showed an area under the curve (AUC) of 93.1 µg·h/mL. Besides, the concentration at 4 h in [2] was determined as 27.9 µg/mL; in series [9], 7.5 µg/mL. Besides, the concentration at 1 h in [3] came to 18.9 µg/mL; in [11] it was 6.9 µg/mL. The concentration at 6 h in [4] was found to be 27.5 µg/mL; in [7], 5.7 µg/mL. Besides, the concentration at 24 h in series [12] amounted to 4.3 µg/mL; in series [8], 0.3 µg/mL. For the same compound, the results for the concentration at 2 h in series [5] and in series [6] were 7.8 µg/mL and 23.3 µg/mL, respectively. Besides, the remaining at 0.5 h, 1 µM in series [10] is 74%.
On to `CC[C@@H]1CC[C@@H](C(=O)N2CCN(C(C)=O)[C@@H](C)C2)N1C(=O)C1=C(C(C)C)N2C(=N[C@@](C)(c3ccc(Cl)cc3)[C@H]2c2ccc(Cl)cc2)S1`, for which, in [10], the remaining at 0.5 h, 1 µM is 54%.
Regarding `CC(C)C1=C(C(=O)N2[C@@H](C)CC[C@H]2C(=O)N(C)C)SC2=N[C@@](C)(c3ccc(Cl)cc3)[C@@H](c3ccc(Cl)cc3)N21`, the remaining at 0.5 h, 1 µM in [10] was determined as 39%.
On the same count and under the same terms, the same measure for `CC[C@@H]1CC[C@@H](C(=O)N(C)C)N1C(=O)C1=C(C(C)C)N2C(=N[C@@](C)(c3ccc(Cl)cc3)[C@H]2c2ccc(Cl)cc2)S1`: 70%; for `CC(C)C1=C(C(=O)N2[C@H](C)CC[C@H]2C(=O)N(C)C)SC2=N[C@@](C)(c3ccc(Cl)cc3)[C@@H](c3ccc(Cl)cc3)N21`: 53%; for `CC(=O)N1CCN(C(=O)[C@@H]2CC[C@@H](C)N2C(=O)C2=C(C(C)C)N3C(=N[C@@](C)(c4ccc(Cl)cc4)[C@H]3c3ccc(Cl)cc3)S2)CC1`: 13%.
For `CC(C)C1=C(C(=O)N2[C@H](C)CC[C@H]2C(=O)N2CCN(C)C(C)(C)C2)SC2=N[C@@](C)(c3ccc(Cl)cc3)[C@@H](c3ccc(Cl)cc3)N21`, the remaining at 0.5 h, 1 µM in series [10] was determined as 84%.
As to `CC(C)C1=C(C(=O)N2[C@H](C)CC[C@H]2C(=O)N2CCN(C)CC2)SC2=N[C@@](C)(c3ccc(Cl)cc3)[C@@H](c3ccc(Cl)cc3)N21`, the remaining at 0.5 h, 1 µM in series [10] was 25%.
Turning to `CC[C@@H]1CC[C@@H](C(=O)N2CCOCC2)N1C(=O)C1=C(C(C)C)N2C(=N[C@@](C)(c3ccc(Cl)cc3)[C@H]2c2ccc(Cl)cc2)S1`, the remaining at 0.5 h, 1 µM in series [10] was 6%.
`CC[C@H]1CC[C@@H](C(=O)N(C)C)N1C(=O)C1=C(C(C)C)N2C(=N[C@@](C)(c3ccc(Cl)cc3)[C@H]2c2ccc(Cl)cc2)S1`: in series [10], the remaining at 0.5 h, 1 µM was 47%.
Same read-out and setting: the same measure for `CC[C@@H]1CC[C@@H](C(=O)N2CCN(C)[C@@H](C)C2)N1C(=O)C1=C(C(C)C)N2C(=N[C@@](C)(c3ccc(Cl)cc3)[C@H]2c2ccc(Cl)cc2)S1`: 69%.

What is called AUC is the area under the concentration-time curve, a measure of exposure. The low end stands for low exposure, the high end for high exposure.
